In general, IC50 refers to the concentration that inhibits the measured activity by half.

Activity calls are given as the source filed them. No cut-off for these calls is given here.

In test [1] the test system is SK-ES1. The test can be described thus: Induction of apoptosis in human SK-ES-1 cells at 1 to 2 uM after 48 hrs by Hoechst 33258 staining-based fluorescence microscopic analysis. Type of test: functional, cell-based. In outline:
(§1)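 Dissociated sarcospheres seeded on glass coverslips in complete IMDM and exposed to 0.5, 1 and 2 μM for 48 h; untreated cells as negative control. Fixed in methanol/acetic acid (3:1), then stained with 2.25 μg/mL Hoechst 33258 for 10 min at rt in the dark. Apoptotic-body nuclei counted over at least five fields (20× objective) and reported as percentage of cells.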

Test [2] relates to A673. The test can be described thus: Cytotoxicity against human A673 cells assessed as cell viability after 72 hrs by MTT assay. The format is functional, cell-based. In a few lines: (§2)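 Sarcosphere-derived CSC cultures exposed 72 h to concentrations from 100 μM down to 0.1 μM. Viability compared with DMSO-only treated cells. IC50 calculated by linear regression.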
Background: Tetrazolium assays rely on reduction of a dye to a coloured formazan, in cell work by metabolically active cells.

Test [3] concerns HOS. The test can be described thus: Induction of apoptosis in HOS cells at 1 to 2 uM after 48 hrs by Hoechst 33258 staining-based fluorescence microscopic analysis. Type of test: functional, cell-based. Conditions: Homo sapiens. In a few lines: as §1
In test [4] the test system is MG-63. The test can be described thus: Cytotoxicity against human MG63 cells assessed as cell viability after 72 hrs by MTT assay. The format is functional, cell-based. In a few lines: as §2
The next test addresses Histone deacetylase 4 (Homo sapiens, UniProt P56524). The test can be described thus: Inhibition of recombinant HDAC4 (unknown origin) by homogeneous fluorescence release assay. In outline:
(§3)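 Isoform enzyme assay run in 10-dose IC50 mode. Compounds were serially diluted 3-fold starting from 50 μM solutions.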

Test [5] deals with A204. The test can be described thus: Cytotoxicity against human A204 cells assessed as cell viability after 72 hrs by MTT assay. The format is functional, cell-based. In outline:
as §2

Test [6] relates to A673. The test can be described thus: Antiproliferative activity against human A673 cells after 24 to 72 hrs by […] dye exclusion assay. The format is functional, cell-based. In outline: (§4)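 Sarcosphere-derived CSCs, dissociated to single cells, plated at 50000/well in complete IMDM for adhesion. After 24 h, exposed to 0.5, 1 and 2 μM. Viable cells counted by dye exclusion at 24, 48 and 72 h. Growth inhibition is expressed relative to DMSO-treated controls. Three experiments in duplicate.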

Test [7] concerns A204. The test can be described thus: Induction of apoptosis in human A204 cells at 1 to 2 uM after 48 hrs by Hoechst 33258 staining-based fluorescence microscopic analysis. Type of test: functional, cell-based. In outline: as §1
The test system of test [8] is RD. The test can be described thus: Cytotoxicity against human RD cells assessed as cell viability after 72 hrs by MTT assay. Type of test: functional, cell-based. In outline:
as §2

Test [9] relates to MG-63. The test can be described thus: Induction of apoptosis in human MG63 cells assessed as formation of apoptotic bodies after 48 hrs by Hoechst 33258 staining-based fluorescence microscopic analysis. The format is functional, cell-based. In outline: as §1
Test [10] concerns SK-ES1. The test can be described thus: Antiproliferative activity against human SK-ES-1 cells after 24 to 72 hrs by […] dye exclusion assay. Type of test: functional, cell-based. In a few lines: as §4
In test [11] the test system is MG-63. The test can be described thus: Antiproliferative activity against human MG63 cells after 24 to 72 hrs by […] dye exclusion assay. Type of test: functional, cell-based. In outline: as §4
Test [12] concerns MG-63. The test can be described thus: Induction of apoptosis in human MG63 cells at 0.5 to 2 uM after 48 hrs by Alexa Fluor 488 Annexin V/propidium iodide staining-based flow cytometric analysis. The format is functional, cell-based. On the technique in general: In flow cytometry, cells or beads pass a laser one at a time.
Test [13] deals with RD. The test can be described thus: Antiproliferative activity against human RD cells after 24 to 72 hrs by […] dye exclusion assay. Type of test: functional, cell-based. In a few lines:
as §4

Test [14] has as its system A673. The test can be described thus: Induction of apoptosis in human A673 cells at 1 to 2 uM after 48 hrs by Hoechst 33258 staining-based fluorescence microscopic analysis. The format is functional, cell-based. In outline: as §1
In the next test the target is Histone deacetylase 9 (Homo sapiens, UniProt Q9UKV0). The test can be described thus: Inhibition of recombinant HDAC9 (unknown origin) by homogeneous fluorescence release assay. In a few lines:
as §3

Test [15] addresses T1, Protein deacetylase HDAC6 (Homo sapiens) (UniProt Q9UBN7).
T1 sequence (whole entry): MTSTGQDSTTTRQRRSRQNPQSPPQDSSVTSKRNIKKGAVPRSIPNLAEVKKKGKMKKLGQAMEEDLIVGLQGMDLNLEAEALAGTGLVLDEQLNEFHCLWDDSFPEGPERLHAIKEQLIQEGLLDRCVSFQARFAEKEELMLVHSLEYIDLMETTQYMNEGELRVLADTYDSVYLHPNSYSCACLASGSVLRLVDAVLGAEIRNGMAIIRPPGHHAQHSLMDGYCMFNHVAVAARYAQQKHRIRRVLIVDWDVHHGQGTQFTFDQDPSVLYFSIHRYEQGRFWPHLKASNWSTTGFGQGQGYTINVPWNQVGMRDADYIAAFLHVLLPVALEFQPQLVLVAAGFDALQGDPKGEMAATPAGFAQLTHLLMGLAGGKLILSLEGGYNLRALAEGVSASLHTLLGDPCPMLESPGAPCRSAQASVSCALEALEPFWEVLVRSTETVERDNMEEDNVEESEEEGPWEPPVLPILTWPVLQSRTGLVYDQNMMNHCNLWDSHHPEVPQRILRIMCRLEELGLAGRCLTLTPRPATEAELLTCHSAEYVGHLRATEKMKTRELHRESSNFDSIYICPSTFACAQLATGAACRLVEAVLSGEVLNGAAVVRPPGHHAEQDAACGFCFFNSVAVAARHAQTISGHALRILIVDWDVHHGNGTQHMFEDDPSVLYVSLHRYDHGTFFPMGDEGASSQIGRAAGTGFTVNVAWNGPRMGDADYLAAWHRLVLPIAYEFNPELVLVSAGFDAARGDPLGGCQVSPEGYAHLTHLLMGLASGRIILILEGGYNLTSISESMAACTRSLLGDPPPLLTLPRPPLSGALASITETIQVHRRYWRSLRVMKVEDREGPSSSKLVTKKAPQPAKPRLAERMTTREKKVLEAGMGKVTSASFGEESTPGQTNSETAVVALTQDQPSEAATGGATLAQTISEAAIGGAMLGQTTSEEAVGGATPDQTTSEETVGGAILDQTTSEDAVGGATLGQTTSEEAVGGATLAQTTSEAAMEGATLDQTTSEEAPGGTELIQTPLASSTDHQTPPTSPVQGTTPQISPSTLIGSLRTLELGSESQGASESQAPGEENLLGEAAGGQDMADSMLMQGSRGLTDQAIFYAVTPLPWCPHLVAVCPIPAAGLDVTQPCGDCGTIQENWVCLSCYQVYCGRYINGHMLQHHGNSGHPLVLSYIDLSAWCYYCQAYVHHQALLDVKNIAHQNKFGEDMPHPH
The test can be described thus: Inhibition of HDAC6 in human MG63 cells assessed as upregulation of acetyl-tubulin level at 0.5 to 2 uM after 24 hrs by Western blot analysis relative to control. The format is cell-based. Conditions: MG-63. In a few lines: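 MG-63 sarcosphere-derived CSCs treated 24 h with 0.5 and 2 μM. Acetyl-tubulin measured by Western blot with densitometry normalized to TBP and expressed as index versus negative control.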
Background: Immunoblotting shows a protein as a band on a membrane.

The subject of test [16] is RD. The test can be described thus: Induction of apoptosis in human RD cells at 1 to 2 uM after 48 hrs by Hoechst 33258 staining-based fluorescence microscopic analysis. Type of test: functional, cell-based. In a few lines:
as §1

Test [17] relates to SK-ES1. The test can be described thus: Cytotoxicity against human SK-ES-1 cells assessed as cell viability after 72 hrs by MTT assay. Type of test: functional, cell-based. In a few lines: as §2
Test [18] has as its system HOS. The test can be described thus: Cytotoxicity against HOS cells assessed as cell viability after 72 hrs by MTT assay. The format is functional, cell-based. Conditions: Homo sapiens. In outline: as §2

Sequence of Histone deacetylase 4 (P56524 whole entry, canonical isoform): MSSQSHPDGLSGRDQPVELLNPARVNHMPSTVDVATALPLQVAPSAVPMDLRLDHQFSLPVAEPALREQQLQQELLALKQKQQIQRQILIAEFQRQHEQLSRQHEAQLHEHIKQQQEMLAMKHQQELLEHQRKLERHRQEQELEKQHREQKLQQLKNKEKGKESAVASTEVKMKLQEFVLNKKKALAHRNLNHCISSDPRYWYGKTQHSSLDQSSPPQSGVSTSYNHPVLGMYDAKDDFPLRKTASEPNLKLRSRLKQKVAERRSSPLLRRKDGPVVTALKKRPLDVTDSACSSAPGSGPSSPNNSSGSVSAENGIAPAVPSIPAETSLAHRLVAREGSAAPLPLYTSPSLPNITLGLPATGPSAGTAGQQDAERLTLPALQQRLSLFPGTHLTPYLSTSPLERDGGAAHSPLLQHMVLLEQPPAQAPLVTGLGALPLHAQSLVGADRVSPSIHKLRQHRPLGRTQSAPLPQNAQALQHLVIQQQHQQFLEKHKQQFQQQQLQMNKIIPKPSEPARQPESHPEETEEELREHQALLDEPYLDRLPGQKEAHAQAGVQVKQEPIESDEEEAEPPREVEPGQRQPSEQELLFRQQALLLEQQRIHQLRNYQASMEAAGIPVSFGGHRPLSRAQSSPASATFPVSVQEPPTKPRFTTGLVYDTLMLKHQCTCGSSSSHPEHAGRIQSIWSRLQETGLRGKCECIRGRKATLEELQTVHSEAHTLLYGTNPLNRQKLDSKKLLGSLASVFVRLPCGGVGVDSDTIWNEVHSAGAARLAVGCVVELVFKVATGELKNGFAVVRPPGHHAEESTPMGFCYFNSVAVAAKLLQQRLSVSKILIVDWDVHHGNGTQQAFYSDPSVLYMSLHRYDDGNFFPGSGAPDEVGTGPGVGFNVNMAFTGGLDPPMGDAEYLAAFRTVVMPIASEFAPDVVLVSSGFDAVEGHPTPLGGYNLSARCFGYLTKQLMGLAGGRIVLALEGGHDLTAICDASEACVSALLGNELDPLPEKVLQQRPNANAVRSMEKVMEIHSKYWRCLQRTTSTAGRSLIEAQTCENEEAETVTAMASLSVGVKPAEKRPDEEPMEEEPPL
Sequence of Histone deacetylase 9 (Q9UKV0 whole entry): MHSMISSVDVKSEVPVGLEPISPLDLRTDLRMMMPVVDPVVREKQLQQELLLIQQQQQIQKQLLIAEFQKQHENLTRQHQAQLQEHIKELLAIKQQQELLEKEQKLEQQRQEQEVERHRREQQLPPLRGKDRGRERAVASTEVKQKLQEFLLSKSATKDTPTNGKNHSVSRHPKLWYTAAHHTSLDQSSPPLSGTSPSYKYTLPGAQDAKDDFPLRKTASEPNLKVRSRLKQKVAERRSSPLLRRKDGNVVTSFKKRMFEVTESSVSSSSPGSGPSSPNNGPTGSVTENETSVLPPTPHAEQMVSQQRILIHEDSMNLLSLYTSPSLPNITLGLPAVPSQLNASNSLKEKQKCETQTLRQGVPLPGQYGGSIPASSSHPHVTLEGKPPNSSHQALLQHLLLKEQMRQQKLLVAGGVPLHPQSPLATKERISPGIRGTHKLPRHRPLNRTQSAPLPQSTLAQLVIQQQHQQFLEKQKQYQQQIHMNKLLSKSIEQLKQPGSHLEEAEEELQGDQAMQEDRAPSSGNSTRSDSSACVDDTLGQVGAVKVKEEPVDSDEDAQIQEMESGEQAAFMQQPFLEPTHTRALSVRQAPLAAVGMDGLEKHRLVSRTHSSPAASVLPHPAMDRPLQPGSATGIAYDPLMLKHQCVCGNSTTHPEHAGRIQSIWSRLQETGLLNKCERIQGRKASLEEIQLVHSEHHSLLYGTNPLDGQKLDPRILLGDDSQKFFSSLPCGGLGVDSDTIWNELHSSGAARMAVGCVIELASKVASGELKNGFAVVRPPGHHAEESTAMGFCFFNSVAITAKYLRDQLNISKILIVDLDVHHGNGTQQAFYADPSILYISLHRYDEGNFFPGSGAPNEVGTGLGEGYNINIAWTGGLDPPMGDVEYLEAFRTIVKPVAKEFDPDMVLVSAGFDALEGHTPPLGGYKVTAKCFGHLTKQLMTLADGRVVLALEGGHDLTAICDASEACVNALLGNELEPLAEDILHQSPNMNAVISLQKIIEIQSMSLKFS

For the compound `O=C(/C=C/c1ccc(NC(=O)C(Cc2ccccc2)c2ccccc2)cn1)NO` (stereo not given), the result with SK-ES1 [1], with HOS [3], in the test on MG-63 [12], with A673 [14] and with RD [16] was Active. For the same compound, the Activity result with A673 [2], with MG-63 [4], with A204 [5], with A673 [6], with RD [8] and in the test with MG-63 [9] was “Dose-dependent effect” each time. For the same compound, the Activity result in the test with SK-ES1 [10], with MG-63 [11], in the test on RD [13], in the test on SK-ES1 [17] and with HOS [18] was “Dose-dependent effect” each time. In addition, the IC50 on Histone deacetylase 4 worked out at 11.7 µM; at Histone deacetylase 9, 10.6 µM. The outcome in the test on A204 [7] was inactive. In addition, the inhibition result in test [15] is “Active”.

In the case of `O=C(CCCCSc1nc(-c2ccc(-c3ccccc3)cc2)cc(=O)[nH]1)NO`, the result in the test on SK-ES1 [1], with HOS [3], in the test on A204 [7], in the test on MG-63 [12], in the test with A673 [14] and in the test with RD [16] was Active. Also, the Activity entry with A673 [2], with MG-63 [4], in the test with A204 [5], with A673 [6], in the test with RD [8] and in the test with MG-63 [9] was “Dose-dependent effect” each time. Besides, the Activity entry in the test on SK-ES1 [10], in the test with MG-63 [11], in the test on RD [13], in the test on SK-ES1 [17] and in the test with HOS [18] was “Dose-dependent effect” in each case. The half-inhibitory concentration (IC50) at Histone deacetylase 4 and at Histone deacetylase 9 was greater than 50 µM in each case. For the same compound, the inhibition result in [15] is “Active”.
